These results are taken from ChEMBL document CHEMBL1129943, “5-aminocoumarans: dual inhibitors of lipid peroxidation and dopamine release with protective effects against central nervous system trauma and ischemia” (J Med Chem, 1997).

Molecules are shown by their SMILES.

Common to all, as to assay type: functional
For assay [1], the species on record is Mus musculus. As to the kind of experiment: Peroral dose required to reduce by 50% the score of excitatory behavior induced by intrathecal injection of ferrous chloride in mice. The note with it: central, read-out: ID50 (the source's name). An outline of the steps:
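Male Slc:ICR mice, 5 weeks old, 10 per dose. Compound given orally 30 min before intrathecal 5 μL of 50 mM FeCl2 in saline (between L6 and S1). Vehicle was water, or 0.5% gum arabic suspension. Behaviour scored 0–5 (biting to death) from 15 min to 1 h. ID50 from three or four doses, relative to vehicle score.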

The test system of assay [2] is Mus musculus. As to the kind of experiment: Percentage increase of locomotor activity in mice at a dose of 1 mg/kg dihydrochloride (15 mice were used). In a few lines:
(§1)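 Male ICR mice, 5 weeks, 25–35 g, acclimated 90 min. (S)- or (R)-dihydrochloride given ip in 5% gum arabic. Methamphetamine 1 mg/kg ip in saline given 30 min later. Locomotor activity recorded afterwards and expressed relative to saline–methamphetamine controls; two-tailed Student's t-test.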

Assay [3] deals with Mus musculus. As to the kind of experiment: Percentage increase of locomotor activity in mice at a dose of 10 mg/kg dihydrochloride (16 mice were used). In a few lines:
as §1

Assay [4] concerns Mus musculus. Put plainly: Percentage increase of locomotor activity in mice at a dose of 3 mg/kg dihydrochloride (13 mice were used). An outline of the steps:
as §1

Assay [5] relates to Mus musculus. As to the kind of experiment: Locomotor activity was measured for 1 hour after administration of 1 mg/kg of dihydrchloride in mice (15 mice were used). An outline of the steps: as §1
Assay [6] has as its system Mus musculus. As to the kind of experiment: Locomotor activity was measured for 1 hour after administration of 10 mg/kg of dihydrchloride in mice (16 mice were used). In a few lines:
as §1

Assay [7] relates to Mus musculus. Put plainly: Locomotor activity was measured for 1 hour after administration of 3 mg/kg of dihydrchloride in mice (13 mice were used). An outline of the steps: as §1
Assay [8] is filed under the species Mus musculus. Put plainly: Percentage increase of locomotor activity in mice.
The subject of assay [9] is Mus musculus. Put plainly: Locomotor activity was measured in mice after 1 hour administration of methamphetamine. Details: unit not given here.
For another assay, the species on record is Rattus norvegicus. Put plainly: Inhibition of lipid peroxidation by rat liver microsomes. Details: concentration or dose not given beside the values. As to conditions: dose or concentration not given here. An outline of the steps: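 Rat liver microsomes (S-9), 0.3 mg protein in 40 mM Tris-malate pH 7.4. Peroxidation started with a 1:1 mix of FeCl2 (0.25 mM) and NADPH (3 mM), then 1 h at 37 °C. Compound in DMSO added before incubation, tested up to 1 μM final. Thiobarbituric acid method read-out. Activity relative to DMSO vehicle; IC50 from four concentrations by nonlinear regression, otherwise % inhibition at 1 μM.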

For assay [10], the system named is Mus musculus. Put plainly: Percentage increase of locomotor activity in mice at dose of 0.1 mg/kg dihydrochloride (10 mice were used). An outline of the steps: as §1
In assay [11] the test system is Mus musculus. Put plainly: Percentage increase of locomotor activity in mice at dose of 0.3 mg/kg dihydrochloride (9 mice were used). In a few lines: as §1
Assay [12] concerns Mus musculus. Put plainly: Percentage increase of locomotor activity in mice at dose of 1 mg/kg apomorphine (11 mice were used). In a few lines: (§2)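 Male ICR mice, 5 weeks. Dihydrochloride given ip 30 min before apomorphine 1 mg/kg sc, the hypermotility inducer used in place of methamphetamine. Spontaneous motor activity monitored afterwards; two-tailed Student's t-test.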

Assay [13] deals with Mus musculus. Put plainly: Percentage increase of locomotor activity in mice at dose of 1 mg/kg dihydrochloride (9 mice were used).
The test system of assay [14] is Mus musculus. As to the kind of experiment: Locomotor activity was measured for 1 hour after administration of 0.1 mg/kg dihydrochloride in mice (10 mice were used). In a few lines:
as §1

Assay [15] concerns Mus musculus. As to the kind of experiment: Locomotor activity was measured for 1 hour after administration of 0.3 mg/kg dihydrochloride in mice (9 mice were used). In a few lines:
as §1

Assay [16] deals with Mus musculus. As to the kind of experiment: Locomotor activity was measured for 1 hour after administration of 1 mg/kg apomorphine in mice (11 mice were used). An outline of the steps: as §2
The test system of assay [17] is Mus musculus. Put plainly: Locomotor activity was measured for 1 hour after administration of 1 mg/kg dihydrochloride in mice (9 mice were used). In a few lines: as §1

On to `Cc1c(C)c2c(c(C)c1N)C[C@](C)(CN1CCC(c3ccccc3)CC1)O2`, for which, in the assay listed under Mus musculus [1], the ED50 was determined as 11.6 mg/kg. Also, the Increase in the assay with Mus musculus [2] is on record as 129%; in the assay on Mus musculus [3], 67.7%; with Mus musculus [4], 169%. Besides, the Locomotor activity in the assay with Mus musculus [5] is given as 1472; with Mus musculus [6], 889; with Mus musculus [7], 1852.
As usually defined, the inhibition is the drop in the measured response relative to a control, in per cent. On to `Cc1c(C)c2c(c(C)c1N)CC(C)(CCN(C)C)O2` (stereo not given), for which the Increase in the assay listed under Mus musculus [8] amounted to 115.2%. Moreover, in the assay filed under Mus musculus [1], the ED50 worked out at 19 mg/kg. Moreover, in the assay on Mus musculus [9], the Locomotor activity amounted to 2129. The same compound gave an inhibition in the assay listed under Rattus norvegicus of 4%.
As to `Cc1c(C)c2c(c(C)c1N)C[C@@](C)(CN1CCC(c3ccccc3)CC1)O2`, the ED50 in the assay filed under Mus musculus [1] was found to be 10.8 mg/kg. The Increase was 113.2% with Mus musculus [10], 54.4% in the assay on Mus musculus [11], 124.5% with Mus musculus [12] and 35.1% with Mus musculus [13]. In addition, the Locomotor activity in the assay on Mus musculus [14] came out at 2103; in the assay with Mus musculus [15], 1102; in the assay with Mus musculus [16] it was 841; in the assay on Mus musculus [17], 773.
Take `Cc1c(C)c2c(c(C)c1N)CC(C)(Cn1ccnc1)O2` (stereo not given): the Increase in the assay filed under Mus musculus [8] worked out at 155.1%. Further, in the assay filed under Mus musculus [1], the ED50 is 25 mg/kg. The Locomotor activity in the assay with Mus musculus [9] is 3950. The same compound showed an inhibition in the assay listed under Rattus norvegicus of 6%.
Consider `Cc1c(C)c2c(c(C)c1N)C(c1cccnc1)C(C)(C)O2` (stereo not given), for which, in the assay listed under Mus musculus [8], the Increase is 52.1%. For the same compound, the ED50 in the assay listed under Mus musculus [1] is 32.1 mg/kg. In the assay on Mus musculus [9], this compound displayed a Locomotor activity of 1488. The inhibition in the assay filed under Rattus norvegicus turned out to be 22%.
In the case of `Cc1c(C)c2c(c(C)c1N)CC(C)(CN1CCCCC1)O2` (stereo not given), the Increase in the assay filed under Mus musculus [8] came out at 93.7%. Besides, the ED50 in the assay filed under Mus musculus [1] was 11.7 mg/kg. Also, the Locomotor activity in the assay on Mus musculus [9] is recorded as 2960. Moreover, the inhibition in the assay listed under Rattus norvegicus was 18%.
The compound `Cc1c(C)c2c(c(C)c1N)CC(C)(CN1CCN(C)CC1)O2` (stereo not given) had an Increase in the assay filed under Mus musculus [8] of 181.1%. Further, the ED50 in the assay filed under Mus musculus [1] came to 25.3 mg/kg. In addition, the Locomotor activity in the assay with Mus musculus [9] turned out to be 3154. Moreover, the inhibition in the assay listed under Rattus norvegicus is 10%.
With `CNc1c(C)c(C)c2c(c1C)CC(C)(C)O2`, the Increase in the assay filed under Mus musculus [8] was 84.7%. For the same compound, the ED50 in the assay filed under Mus musculus [1] is 16.6 mg/kg. In addition, in the assay with Mus musculus [9], the Locomotor activity was 1229. For the same compound, the inhibition in the assay listed under Rattus norvegicus turned out to be 18%.
